The record followed here is ChEMBL document CHEMBL4371097, “Antibacterial Aromatic Polyketides Incorporating the Unusual Amino Acid Enduracididine” (J Nat Prod, 2019).

Values after ≈ are worked out from the molar mass of the structure shown. Active and inactive are the calls of the source. The rule behind the calls is not given here.

For data set [1], the system named is Enterococcus faecium. The data set is described as follows: Antibacterial activity against Vancomycin A-inducible resistant Enterococcus faecium isolate 569 after 16 hrs by agar diffusion method. Format: functional.
The test system of data set [2] is Staphylococcus haemolyticus. The data set is described as follows: Antibacterial activity against Staphylococcus haemolyticus isolate 1730 after 16 hrs by agar diffusion method. Format: functional. A general note: In agar diffusion tests the substance spreads into inoculated agar from a disc or well.
Data set [3] deals with Enterococcus faecium. As to the kind of experiment: Antibacterial activity against Enterococcus faecium isolate 568 after 16 hrs by agar diffusion method. Format: functional.
Another data set deals with Cutibacterium acnes. As to the kind of experiment: Antibacterial activity against Propionibacterium acnes ATCC 25746 after 16 hrs by agar diffusion method. The class given is functional.
For data set [4], the system named is Staphylococcus aureus. The data set is described as follows: Antibacterial activity against multidrug-resistant Staphylococcus aureus isolate 3797 after 16 hrs by agar diffusion method. Format: functional.
The subject of a further data set is Streptococcus pyogenes. The data set is described as follows: Antibacterial activity against Streptococcus pyogenes isolate 49 after 16 hrs by agar diffusion method. The class given is functional.
Data set [5] deals with Streptococcus pneumoniae. As to the kind of experiment: Antibacterial activity against Streptococcus pneumoniae ATCC BAA1407 after 16 hrs by agar diffusion method. The class given is functional.
Data set [6] relates to Staphylococcus aureus. The data set is described as follows: Antibacterial activity against methicillin-resistant Staphylococcus aureus isolate 3864 after 16 hrs by agar diffusion method. Format: functional.
In data set [7] the test system is Staphylococcus haemolyticus. As to the kind of experiment: Antibacterial activity against multidrug-resistant Staphylococcus haemolyticus isolate 1729 after 16 hrs by agar diffusion method. Format: functional.
In data set [8] the test system is Streptococcus pneumoniae. The data set is described as follows: Antibacterial activity against Streptococcus pneumoniae isolate 44 after 16 hrs by agar diffusion method. The class given is functional.
The subject of data set [9] is Staphylococcus intermedius. As to the kind of experiment: Antibacterial activity against Staphylococcus intermedius ATCC 29663 after 16 hrs by agar diffusion method. The class given is functional.
Another data set deals with Clostridioides difficile. The data set is described as follows: Antibacterial activity against Clostridium difficile ATCC 17858 after 16 hrs by agar diffusion method. The class given is functional.
Data set [10] is described as follows: Growth inhibition of human PANC1 cells at 90 uM after 48 hrs by MTT assay relative to control. Format: cell-based. As to conditions: PANC-1 cells, read-out: GI. A general note: Formazan colour is commonly taken as a measure of viable cells.
Data set [11] relates to Mycolicibacterium smegmatis. As to the kind of experiment: Antibacterial activity against Mycobacterium smegmatis after 16 hrs by agar diffusion method. The class given is functional, organism-based.
Data set [12] relates to Staphylococcus aureus. As to the kind of experiment: Bactericidal activity against Staphylococcus aureus isolate 3797 at 8 times MIC up to 2 to 4 hrs by time kill assay relative to control. Format: functional.
Data set [13] relates to Staphylococcus aureus. As to the kind of experiment: Bactericidal activity against Staphylococcus aureus ATCC 6538P up to 8 times MIC up to 24 hrs by time kill assay. Format: functional, organism-based.
The test system of data set [14] is Staphylococcus aureus. As to the kind of experiment: Bactericidal activity against Staphylococcus aureus ATCC 6538P at 8 times MIC up to 2 to 4 hrs by time kill assay relative to control. The class given is functional.
For data set [15], the system named is Staphylococcus aureus. As to the kind of experiment: Inhibition of RNA synthesis in Staphylococcus aureus isolate 12ST assessed as reduction in [3H]uridine incorporation up to 60 ug/ml preincubated for 5 mins followed by [3H]uridine addition and measured after 5 mins by liquid scintillation counting method. The class given is functional, organism-based. Summed up:
(§1)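 S. aureus 12ST was grown overnight in 0.2× LB, diluted 200-fold and grown at 37 °C to OD600 0.2–0.25. 80 µL aliquots got medium or compound (added at 10× final) for 5 min at 37 °C. [5,6-3H]uridine 0.15 µCi or L-[5-3H]tryptophan 0.25 µCi was added for 5 min more. Samples were precipitated in ice-cold 5% TCA, filtered and scintillation-counted. DMSO ≤0.5% final.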

Data set [16] deals with Staphylococcus aureus. As to the kind of experiment: Inhibition of cell wall synthesis in Staphylococcus aureus isolate 12ST assessed as reduction in [3H]glucosamine hydrochloride incorporation preincubated for 5 mins followed by [3H]glucosamine hydrochloride addition and measured after 5 mins by liquid scintillation counting method. The class given is functional, organism-based. Summed up:
(§2)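 S. aureus 12ST was grown overnight in 0.2× LB, diluted 200-fold, and grown at 37 °C to OD600 0.2–0.25. Aliquots were exposed to compound for 5 min at 37 °C (0.5% DMSO maximum final). Label was then added ([6-3H]thymidine 0.15 μCi/sample; D-[6-3H]glucosamine 0.4 μCi/sample) for 5 min at 37 °C. Samples were precipitated with ice-cold 5% TCA for ≥30 min, filtered, washed, and scintillation counted.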

Another data set deals with HEK293. The data set is described as follows: Growth inhibition of HEK293 cells after 48 hrs by MTT assay. As to conditions: Homo sapiens, HEK293, 48 h. The class given is cell-based.
The subject of data set [17] is Staphylococcus aureus. The data set is described as follows: microbe, parasite or virus in culture. As to conditions: ATCC 6538P, 16 h.
The test system of data set [18] is Staphylococcus aureus. The data set is described as follows: Inhibition of DNA synthesis in Staphylococcus aureus isolate 12ST assessed as reduction in 5-[3H]thymidine incorporation preincubated for 5 mins followed by 5-[3H]thymidine addition and measured after 5 mins by liquid scintillation counting method. Format: functional, organism-based. Summed up:
as §2
(In general: Uptake of a labelled nucleoside into DNA is a usual measure of proliferation.)

A further data set concerns Candida albicans. As to the kind of experiment: Antifungal activity against Candida albicans after 16 hrs by agar diffusion method. Format: functional, organism-based.
For data set [19], the system named is Staphylococcus aureus. As to the kind of experiment: microbe, parasite or virus in culture. The following applies: ATCC 29213, 16 h.
In another data set the test system is Bacillus subtilis. As to the kind of experiment: Inhibition of cell wall synthesis in Bacillus subtilis BAU102 assessed as induction of beta-galactosidase activity preincubated for 120 mins followed by beta-galactosidase chromogenic substrate addition. The class given is functional, organism-based.
Data set [20] relates to Staphylococcus aureus. The data set is described as follows: Stimulation of protein synthesis in Staphylococcus aureus isolate 12ST assessed as increase in L-[3H]tryptophan incorporation preincubated for 5 mins followed by L-[3H]tryptophan addition and measured after 5 mins by liquid scintillation counting method. Format: functional, organism-based. Summed up: as §1
Data set [21] deals with Staphylococcus aureus. The data set is described as follows: Bactericidal activity against Staphylococcus aureus isolate 3797 up to 8 times MIC up to 24 hrs by time kill assay. Format: functional, organism-based.

Regarding GENTAMICIN, the MIC with Enterococcus faecium [1] is 16 µg/mL; in data set [2], over 128 µg/mL; against Enterococcus faecium [3], 32 µg/mL; against Cutibacterium acnes, 2 µg/mL; in the data set with Staphylococcus aureus [4] it was 64 µg/mL; in the data set on Streptococcus pyogenes, 16 µg/mL. Further, the MIC against Streptococcus pneumoniae [5] is 64 µg/mL; against Staphylococcus aureus [6], over 128 µg/mL; in data set [7], over 128 µg/mL; against Streptococcus pneumoniae [8] it was 8 µg/mL; in data set [9] (NCTC 11048), under 0.125 µg/mL; against Clostridioides difficile, 128 µg/mL.
As for `CN[C@H](CC(C)C)C(=O)N[C@H]1C(=O)N[C@@H](CC(N)=O)C(=O)N[C@H]2C(=O)N[C@H]3C(=O)N[C@H](C(=O)N[C@H](C(=O)O)c4cc(O)cc(O)c4-c4cc3ccc4O)[C@H](O)c3ccc(c(Cl)c3)Oc3cc2cc(c3O[C@@H]2O[C@H](CO)[C@@H](O)[C@H](O)[C@H]2O[C@H]2C[C@](C)(N)[C@H](O)[C@H](C)O2)Oc2ccc(cc2Cl)[C@H]1O` [VANCOMYCIN], the MIC is over 128 µg/mL in the data set with Enterococcus faecium [1] (isolate 569, 16 h); 2 µg/mL (≈ 1.38 µM) in [2] (isolate 1730, 16 h); 0.25 µg/mL (≈ 0.173 µM) in the data set on Cutibacterium acnes (ATCC 25746, 16 h); 8 µg/mL (≈ 5.52 µM) against Staphylococcus aureus [4] (isolate 3797, 16 h); 0.25 µg/mL (≈ 0.173 µM) in the data set with Streptococcus pyogenes (isolate 49, 16 h); 0.5 µg/mL (≈ 0.345 µM) against Streptococcus pneumoniae [5] (ATCC BAA1407, 16 h). The MIC in data set [7] (isolate 1729, 16 h) was 2 µg/mL (≈ 1.38 µM); with Streptococcus pneumoniae [8] (isolate 44, 16 h), 0.125 µg/mL (≈ 0.0863 µM); in [9] (NCTC 11048, 16 h), 1 µg/mL (≈ 0.69 µM); against Clostridioides difficile (ATCC 17858, 16 h), 0.5 µg/mL (≈ 0.345 µM).
In general, IC50 refers to the concentration that inhibits the measured activity by half. For the compound `COc1c(OC)c2c(=O)c3cc(C)n(C(CC4CN(C)C(=N)N4)C(=O)O)c(=O)c3c(=O)c2c2cc3c(=O)c4cc(O)cc(O)c4c(=O)c3c(OC)c12` (stereo unspecified), the MIC came to 2 µg/mL (≈ 2.81 µM) with Enterococcus faecium [1] (isolate 569, 16 h); 0.03 µg/mL (≈ 0.0422 µM) in data set [2] (isolate 1730, 16 h); 4 µg/mL (≈ 5.63 µM) against Enterococcus faecium [3] (isolate 568, 16 h); 0.25 µg/mL (≈ 0.352 µM) in the data set on Cutibacterium acnes (ATCC 25746, 16 h); 0.03 µg/mL (≈ 0.0422 µM) with Staphylococcus aureus [4] (isolate 3797, 16 h); 0.5 µg/mL (≈ 0.704 µM) in the data set on Streptococcus pyogenes (isolate 49, 16 h). Further, the MIC against Streptococcus pneumoniae [5] (ATCC BAA1407, 16 h) turned out to be 0.25 µg/mL (≈ 0.352 µM); against Staphylococcus aureus [6] (isolate 3864, 16 h), 0.03 µg/mL (≈ 0.0422 µM); in data set [7] (isolate 1729, 16 h), 0.015 µg/mL (≈ 0.0211 µM); in the data set with Staphylococcus aureus [17] it was 0.004 µg/mL (≈ 0.00563 µM); against Streptococcus pneumoniae [8] (isolate 44, 16 h), 0.25 µg/mL (≈ 0.352 µM); in the data set with Staphylococcus aureus [19], 0.0005 µg/mL (≈ 0.000704 µM). In addition, the MIC came to 0.007 µg/mL (≈ 0.00985 µM) in [9] (NCTC 11048, 16 h) and 2 µg/mL (≈ 2.81 µM) in the data set with Clostridioides difficile (ATCC 17858, 16 h). In data set [10], the inhibition at 48 h, 90 µM was determined as 20%. Besides, the outcome (in [11]; in the data set with Staphylococcus aureus [13]; with Candida albicans; in the data set on Staphylococcus aureus [21]) was inactive. Also, the Activity with Staphylococcus aureus [12] and with Staphylococcus aureus [14] was over 99.9% in each case. In the data set with Staphylococcus aureus [15], the inhibition result was “inactive”. Also, the IC50 with Staphylococcus aureus [16] was 5 µg/mL (≈ 7.04 µM); with HEK293, 55 µM; in the data set on Staphylococcus aureus [18], 2 µg/mL (≈ 2.81 µM). For the same compound, the inhibition result in the data set on Staphylococcus aureus [16] and in the data set on Staphylococcus aureus [18] was “Dose-dependent effect” each time. For the same compound, in the data set with Bacillus subtilis, the inhibition result was “Active”. For the same compound, the outcome in the data set on Staphylococcus aureus [20] was Active.
